bCat KO growth: primary screen for growth suppressors in beta-catenin knockout HCT116 cells (colon tumor, human); HCT116 beta-catenin knockout viability, CellTiter-Glo, 60 h; hits give low values; viability, % at 10 µM; hit rate 1.5% among 140,000; AID 818, 2007;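 active = viability at or under a set limit, the compound median less 4 SD, cut at about 6% in these data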;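 note: 0% = Hyamine 1622 control at 20 µM and 100% = untreated cell control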
PMI act: activators of human PMI, primary screen, biochemical, fluorescence intensity, near-Km mannose 6-phosphate | Mannose-6-phosphate isomerase (Homo sapiens), P34949 | purified human PMI, coupled resazurin fluorescence, 20 min; hits give high values; 1 = vehicle control, 0 substrate-free wells | activation factor at 20 µM | hit rate 0.005% among 190,000 | AID 1214, 2008;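 active = activation factor of 2 or more at 20 µM, relative to plate controls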
Target sequence (P34949 whole entry, looked up): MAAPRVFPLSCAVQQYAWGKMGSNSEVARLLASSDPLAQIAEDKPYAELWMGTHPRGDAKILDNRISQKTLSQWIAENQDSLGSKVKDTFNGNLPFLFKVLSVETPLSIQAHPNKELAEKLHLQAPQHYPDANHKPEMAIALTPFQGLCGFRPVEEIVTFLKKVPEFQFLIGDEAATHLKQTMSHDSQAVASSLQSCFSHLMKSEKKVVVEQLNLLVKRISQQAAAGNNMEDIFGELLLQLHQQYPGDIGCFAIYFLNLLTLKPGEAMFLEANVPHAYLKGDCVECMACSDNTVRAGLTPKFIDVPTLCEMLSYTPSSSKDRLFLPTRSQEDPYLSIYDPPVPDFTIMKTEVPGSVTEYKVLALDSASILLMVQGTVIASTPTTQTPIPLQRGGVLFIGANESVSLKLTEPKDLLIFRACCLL
Lmaj promast: Leishmania major promastigote growth inhibition, primary screen; Leishmania major promastigotes, resazurin fluorescence viability; inhibition, % at 10 µM; hit rate 9% among 200,000; AID 1063, 2008; in the data active = inhibition above about 50%;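 note: promastigotes grown with compound for 44 hours at 28 °C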
PMI act satM6P: human PMI activators, high substrate, primary screen, biochemical, fluorescence intensity, near-saturating mannose 6-phosphate. AID 1216, 2008. activation factor at 20 µM. hit rate 0.34% among 190,000. coupled PMI enzyme assay, resazurin fluorescence, 20 min; hits give high values; 1 = untreated enzyme, 0 = substrate-free blank;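 active = activation factor of 2 or more at 20 µM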
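Test system: human phosphomannose isomerase with PGI, G6PDH, diaphorase coupling enzymes; amount: 15 ng/mL PMI; incubation: enzyme reaction with compound 20 min at room temperature; technique: resorufin fluorescence (Ex 544/Em 590 nm) from resazurin via diaphorase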
PTEN del growth: growth suppression of PTEN-null HCT116, primary screen, cell-based, CellTiter-Glo. AID 827, 2007. hit rate 1.2% among 140,000. HCT116 PTEN-null viability, 60 h; hits give low values. viability, % at 10 µM;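 active = viability at or below a set limit, 4 SD under the median of all tested compounds, cut at about 3.7% in these data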;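 note: PTEN knockout HCT116 line with beta catenin targeted HCT116 as companion control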
* hit, by the source's call; / = no result given. Shown are actives, neighbours in structure and some others; about 9.6% of the full set was active somewhere.

SMILES	bCat KO growth	PMI act	Lmaj promast	PMI act satM6P	PTEN del growth
COc1ccc(C(=O)Cn2nc(CNc3ccc(Br)cc3)[n+]3c2CCCCC3)cc1	/	0.9	48.7	0.9	/
O=C(CNS(=O)(=O)c1ccc(F)cc1)N1CCCCCC1	/	1	-5.2	1	/
O=C(CSCc1ccccc1Cl)Nc1c[nH]c(=O)[nH]c1=O	96.1	0.9	59.5*	0.9	97.8
CN(C)S(=O)(=O)c1cccc(NC(=O)c2ccc(N3CCOCC3)c([N+](=O)[O-])c2)c1	56.9	0.9	2.9	0.9	57.4
CCN1CCN(C(=S)c2ccc(OCC(=O)N3CCOCC3)cc2)CC1	93.2	1	-4.8	1	117.3
CC(=O)NC(c1cccs1)c1cc([N+](=O)[O-])c2cccnc2c1O (stereo not given)	5.6*	0.9	-3.4	0.6	3.8*
CCOC(=O)C1(Cc2ccccc2C(F)(F)F)CCN(C2CCN(C(C)C)CC2)CC1	/	1	99.0*	1	/
O=C(CSc1ccc(-c2cccc([N+](=O)[O-])c2)nn1)NC1CCCC1	/	1.1	-4.6	1	/
CCCCOC(=O)C1=C(C)Nc2ncnn2C1c1cccc(OC)c1 (stereo not given)	69.6	0.9	61.4*	0.9	79.9
O=C(Nc1cccc(S(=O)(=O)N2CCOCC2)c1)c1cnccn1	/	1.1	23.6	1.1	/
COc1ccc(/C=C(\NC(=O)c2ccccc2)C(=O)OCC2CCCN3CCCCC23)cc1OC (stereo not given)	/	1	72.5*	1.1	/
O=C(N/N=C/c1ccccc1OC(=O)c1ccc2c(c1)OCO2)c1cccc(F)c1	5.0*	1.1	-5.0	1.1	3.4*
COc1ccc(CN2CCNC(=O)C2CC(=O)N2CCCCO2)c(OC)c1 (stereo not given)	/	0.9	-4.5	0.7	/
Cc1cccc(N2CCN(C(=O)c3cc(C)oc3C)CC2C)c1 (stereo not given)	79.7	1	56.0*	0.8	72.0
Cc1c(-c2ccnc3cc(C(=O)O)nn23)cnn1C	/	1.1	-7.5	1	/
S=C(NCc1ccccc1)N1CCn2cccc2C1c1cccnc1 (stereo not given)	/	1	91.0*	0.8	/
CC(C(=O)NCCc1ccc(F)cc1)N1CCN(Cc2ccccc2)CC1 (stereo not given)	/	1.1	82.8*	1.1	/
Cc1ccc2nc(Cl)c(C3CC(c4cccs4)=NN3S(C)(=O)=O)cc2c1 (stereo not given)	91.6	1	84.4*	1.2	87.5
CCOc1cccc(C(=O)Nc2cccc(-c3nnc(-c4ccc(C)cc4)o3)c2)c1	1.7*	1	-1.3	1	3.1*
CCOc1cc(N2CCCC2)ccc1[N+](=O)[O-]	87.4	0.8	-2.3	0.5	93.6
N/C(=N\OC(=O)/C=C/c1ccccc1)c1ccccn1	/	0.9	2.2	0.8	/
O=C(c1cc(-c2ccncc2)nc2ccccc12)N1CCN(S(=O)(=O)/C=C/c2ccccc2)CC1	68.5	1	97.5*	1	66.9
Cc1cc2nc(C)c(Cc3ccccc3)c(=O)n2[nH]1	85.3	0.9	97.5*	1	92.7
O=C(NN1C(=O)/C(=C\c2cccnc2)SC1=S)c1ccco1	/	1	35.2	1	/
O=C(NCc1cccnc1)c1ccccc1[N+](=O)[O-]	99.8	0.9	24.5	1	95.0
SMILES	bCat KO growth	PMI act	Lmaj promast	PMI act satM6P	PTEN del growth
Cc1ccc(C(=S)N2CCN(Cc3ccccc3)CC2)cc1	/	1	8.3	1.1	/
CN(C)c1ccc(/C=C/C(=O)c2ccccc2)cc1[N+](=O)[O-]	1.8*	0.8	99.8*	0.9	1.4*
Cc1[nH]c2ccccc2c1C1=NNC(=Nc2ccc(F)cc2)SC1	13.6	0.9	3.0	0.9	17.9
O=C(Cc1c(F)cccc1Cl)Nc1nc2ccccc2s1	/	1.2	18.9	1.1	/
Cc1ccsc1/C=C1\SC(N2CC(C)OC(C)C2)=NC1=O (stereo not given)	89.0	1	0.8	1.1	101.9
CSc1ccc(S(=O)(=O)Nc2ccc(OCC(=O)N3CCOCC3)cc2)cc1	/	0.9	-1.7	0.9	/
O=[N+]([O-])c1ccc(Nc2c3ccccc3nc3ccccc23)cc1	/	0.9	56.7*	1	/
Nc1nc(-c2ccc(Cl)cc2)c(N=Nc2ccc(S(=O)(=O)N3CCOCC3)cc2)s1	18.9	1	73.8*	1	3.7*
CCOC(=O)C(C)(C)N(Cc1ccc(C)cc1)S(=O)(=O)c1ccc(Cl)c([N+](=O)[O-])c1	0.9*	0.9	99.8*	1	0.8*
Fc1ccc(N/N=C/C=C/c2ccccc2)c(F)c1	74.7	0.8	-3.6	0.9	82.5
COc1ccccc1/C=N/NC(=O)c1ccc(Br)cc1	/	1	5.7	1	/
O=C(Nc1nnc(-c2ccccn2)o1)c1cccc(Cl)c1	/	1.2	51.1*	1.1	/
O=C1CSC(c2ccccn2)N1Cc1cn2ccccc2n1 (stereo not given)	79.2	1	-7.8	1	79.2
Cc1ccc(C)c(S(=O)(=O)Nc2cc(SCC(=O)O)c(O)c3ccccc23)c1	12.5	0.9	99.7*	0.8	6.3
COC(=O)n1ccc(C(=O)Nc2ccccc2F)n1	98.1	0.9	0.3	1	102.4
COc1ccc(-n2nc([N+](=O)[O-])c(=NCCc3ccc(OC)c(OC)c3)n2O)cc1	83.0	0.9	93.8*	1	69.1
O=C(O)c1ccccc1NN=C1CCCCC1	88.0	1.7	-6.7	2.5*	104.5
CC(C)Oc1ccc(C(CC(=O)N(C)CCC#N)c2ccc(F)cc2)cc1 (stereo not given)	91.4	0.9	52.8*	0.9	97.1
C=CCN(C)NC(=S)Nc1ccccc1	99.1	0.9	8.1	1	104.8
Cc1cccc(CN(CC(=O)N/N=C/c2cccs2)S(=O)(=O)c2ccc(Cl)cc2)c1	13.9	0.7	93.4*	0.8	12.3
Cc1cc(C)c2oc(-c3cccc(NC(=O)c4ccc(F)cc4)c3)nc2c1	89.3	1	65.3*	1	98.7
COc1ccc(C)cc1C(=O)CCC(=O)Nc1ccccc1N1CCOCC1	1.2*	1	-4.6	1.1	1.2*
CCc1nnc(N/N=C/c2c(C)[nH]c3ccccc23)n1N	/	1.1	35.3	0.7	/
CCCOC(=O)Nc1cc(OC)ccc1[N+](=O)[O-]	/	1	1.1	0.9	/
COc1ccccc1C(c1nnnn1CCc1ccccc1)N1CCN(c2ccccc2)CC1 (stereo not given)	77.2	1	13.6	0.9	68.1
Nc1cc2nsnc2cc1Br	1.8*	0.4	29.6	0.5	10.1
CCCN(CCC)S(=O)(=O)c1ccc(C(=O)Nc2nnc(CSC)o2)cc1	36.4	1.1	-2.7	1.1	24.1
COc1cc([N+](=O)[O-])ccc1NC(=O)CCCOc1cccc(C)c1	75.0	0.8	-7.2	0.8	77.3
